Test results reported in ChEMBL document CHEMBL5523707, “Novel Inhibitory Site Revealed by XAP044 Mode of Action on the Metabotropic Glutamate 7 Receptor Venus Flytrap Domain” (J Med Chem, 2024).
Activity calls are given as the source filed them. No cut-off for these calls is given here.

Key:
[1] = target: Metabotropic glutamate receptor 7 (Rattus norvegicus) (UniProt P35400); assay: Antagonist activity against LSP4-202-induced rat mGlu7 activation transfected in HEK293 cells co-transfected with chimeric Gqi9 assessed as decrease in LSP4-202 potency by measuring LSP4-202 maximum efficacy at 30 to 100 uM incubated for 24 hrs by IP-one HTRF assay relative to control; format: functional, cell-based; details: filed as antagonist, dose 30-100 µM
Sequence of Metabotropic glutamate receptor 7 (Rattus norvegicus) (P35400 whole entry): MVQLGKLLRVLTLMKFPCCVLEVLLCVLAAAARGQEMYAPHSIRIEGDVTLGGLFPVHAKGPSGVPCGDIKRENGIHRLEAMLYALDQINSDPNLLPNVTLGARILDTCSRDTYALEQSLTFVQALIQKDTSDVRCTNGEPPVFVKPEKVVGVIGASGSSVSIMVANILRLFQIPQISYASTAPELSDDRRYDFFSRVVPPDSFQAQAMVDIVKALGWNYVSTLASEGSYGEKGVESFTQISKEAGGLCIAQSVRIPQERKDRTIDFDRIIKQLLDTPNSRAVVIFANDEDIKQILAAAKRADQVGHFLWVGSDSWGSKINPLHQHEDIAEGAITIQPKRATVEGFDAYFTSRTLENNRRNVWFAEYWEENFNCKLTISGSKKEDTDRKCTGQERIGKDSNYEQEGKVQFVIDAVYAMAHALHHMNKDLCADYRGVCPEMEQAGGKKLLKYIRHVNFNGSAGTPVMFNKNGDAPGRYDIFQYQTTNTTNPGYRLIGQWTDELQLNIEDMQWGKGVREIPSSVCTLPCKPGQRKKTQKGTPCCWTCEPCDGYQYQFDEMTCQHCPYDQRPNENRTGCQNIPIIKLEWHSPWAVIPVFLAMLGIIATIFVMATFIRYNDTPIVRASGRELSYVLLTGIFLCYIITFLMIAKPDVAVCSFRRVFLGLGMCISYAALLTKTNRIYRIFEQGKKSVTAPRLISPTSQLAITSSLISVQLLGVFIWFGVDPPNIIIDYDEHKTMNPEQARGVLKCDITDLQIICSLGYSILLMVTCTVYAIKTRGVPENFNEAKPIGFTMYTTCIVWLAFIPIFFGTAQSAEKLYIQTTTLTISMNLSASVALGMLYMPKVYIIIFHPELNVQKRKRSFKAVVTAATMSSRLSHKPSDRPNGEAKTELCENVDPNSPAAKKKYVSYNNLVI
How it was run: (§1)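 IP-One HTRF IP1 read-out in HEK293 transiently expressing rat mGlu7 plus chimeric Gqα9, 24 h after electroporation. LSP4-2022 concentration-response was tested with derivatives at 30 or 100 µM. Gives pEC50, pEC50/pEC50 control ratio, and max as % of LSP4-2022 maximal effect over basal. Triplicates, n independent experiments; paired t-test.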

Rattus norvegicus = organism: Rattus norvegicus; assay: Ratio of pEC50 for antagonist activity against LSP4-202-induced rat mGlu7 activation transfected in HEK293 cells co-transfected with chimeric Gqi9 assessed as decrease in LSP4-202 potency to pEC50 for LSP4-202-induced rat mGlu7 activation transfected in HEK293 cells co-transfected with chimeric Gqi9; format: cell-based; how it was run: as §1
[2] = target: Metabotropic glutamate receptor 7 (Rattus norvegicus) (UniProt P35400); assay: Antagonist activity against LSP4-202-induced rat mGlu7 activation transfected in HEK293 cells co-transfected with chimeric Gqi9 assessed as decrease in LSP4-202 potency by measuring LSP4-202 pEC50 incubated for 24 hrs by IP-one HTRF assay; format: functional, cell-based; how it was run: as §1
[3] = Agonist activity at rat mGlu7 S229A mutant
[4] = target: Metabotropic glutamate receptor 4 (Rattus norvegicus, UniProt P31423); assay: Agonist activity against wild type rat mGlu4; format: functional
Sequence of Metabotropic glutamate receptor 4 (Rattus norvegicus, UniProt P31423) (P31423 whole entry): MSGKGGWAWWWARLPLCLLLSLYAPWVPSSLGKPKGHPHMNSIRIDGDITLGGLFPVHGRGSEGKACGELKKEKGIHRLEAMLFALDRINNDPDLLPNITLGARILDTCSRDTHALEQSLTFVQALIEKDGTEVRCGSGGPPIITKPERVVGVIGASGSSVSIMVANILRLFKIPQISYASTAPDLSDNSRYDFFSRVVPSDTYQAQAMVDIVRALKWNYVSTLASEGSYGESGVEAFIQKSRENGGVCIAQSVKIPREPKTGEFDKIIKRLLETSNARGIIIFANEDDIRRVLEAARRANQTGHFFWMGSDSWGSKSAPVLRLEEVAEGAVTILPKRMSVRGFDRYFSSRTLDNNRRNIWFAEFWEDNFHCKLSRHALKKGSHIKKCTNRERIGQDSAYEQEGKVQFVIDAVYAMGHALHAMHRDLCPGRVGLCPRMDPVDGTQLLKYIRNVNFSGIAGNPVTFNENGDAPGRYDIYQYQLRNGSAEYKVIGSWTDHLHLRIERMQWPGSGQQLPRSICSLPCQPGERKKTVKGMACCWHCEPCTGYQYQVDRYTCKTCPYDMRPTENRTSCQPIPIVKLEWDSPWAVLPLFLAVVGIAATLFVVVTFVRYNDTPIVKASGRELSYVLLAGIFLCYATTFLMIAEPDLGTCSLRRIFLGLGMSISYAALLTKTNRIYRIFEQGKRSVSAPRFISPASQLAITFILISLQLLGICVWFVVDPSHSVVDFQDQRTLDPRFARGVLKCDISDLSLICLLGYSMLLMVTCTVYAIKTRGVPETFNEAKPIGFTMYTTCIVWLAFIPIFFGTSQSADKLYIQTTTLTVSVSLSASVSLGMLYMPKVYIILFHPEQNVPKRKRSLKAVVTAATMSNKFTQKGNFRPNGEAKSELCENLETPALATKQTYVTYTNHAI

[5] = target: Metabotropic glutamate receptor 4 (Rattus norvegicus, UniProt P31423, S160D); assay: Agonist activity against rat mGlu4 S160D mutant
Sequence of Metabotropic glutamate receptor 4 (Rattus norvegicus, UniProt P31423, S160D) (P31423 33-912 S160D limits assumed): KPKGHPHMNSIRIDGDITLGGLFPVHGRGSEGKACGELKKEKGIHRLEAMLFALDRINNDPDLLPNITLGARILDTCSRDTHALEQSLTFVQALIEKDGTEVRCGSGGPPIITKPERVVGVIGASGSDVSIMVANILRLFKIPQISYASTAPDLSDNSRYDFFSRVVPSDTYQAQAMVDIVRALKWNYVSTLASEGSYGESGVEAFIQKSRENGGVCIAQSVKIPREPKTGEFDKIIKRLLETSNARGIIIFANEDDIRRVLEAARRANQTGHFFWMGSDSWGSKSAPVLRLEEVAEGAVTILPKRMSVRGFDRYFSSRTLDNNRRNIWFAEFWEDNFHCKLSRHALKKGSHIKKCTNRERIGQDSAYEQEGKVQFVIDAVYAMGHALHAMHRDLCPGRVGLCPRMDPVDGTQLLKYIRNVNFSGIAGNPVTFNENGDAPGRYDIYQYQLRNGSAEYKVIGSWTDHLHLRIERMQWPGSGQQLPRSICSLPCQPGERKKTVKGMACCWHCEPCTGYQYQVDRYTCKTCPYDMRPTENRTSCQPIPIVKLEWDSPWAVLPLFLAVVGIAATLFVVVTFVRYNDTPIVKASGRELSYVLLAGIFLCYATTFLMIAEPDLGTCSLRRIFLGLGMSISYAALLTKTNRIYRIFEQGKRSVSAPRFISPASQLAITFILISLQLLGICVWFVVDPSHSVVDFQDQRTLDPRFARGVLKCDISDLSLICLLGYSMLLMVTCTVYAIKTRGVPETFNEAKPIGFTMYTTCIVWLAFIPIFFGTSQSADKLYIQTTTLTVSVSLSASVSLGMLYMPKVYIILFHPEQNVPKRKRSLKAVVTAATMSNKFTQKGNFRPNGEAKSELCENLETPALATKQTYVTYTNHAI

[6] = Agonist activity at rat mGlu4 loop beta-10-alpha7 region
[7] = target: Metabotropic glutamate receptor 7 (Rattus norvegicus, UniProt P35400, N74K); assay: Agonist activity at rat mGlu7 N74K mutant
Sequence of Metabotropic glutamate receptor 7 (Rattus norvegicus, UniProt P35400, N74K) (P35400 35-915 N74K limits assumed): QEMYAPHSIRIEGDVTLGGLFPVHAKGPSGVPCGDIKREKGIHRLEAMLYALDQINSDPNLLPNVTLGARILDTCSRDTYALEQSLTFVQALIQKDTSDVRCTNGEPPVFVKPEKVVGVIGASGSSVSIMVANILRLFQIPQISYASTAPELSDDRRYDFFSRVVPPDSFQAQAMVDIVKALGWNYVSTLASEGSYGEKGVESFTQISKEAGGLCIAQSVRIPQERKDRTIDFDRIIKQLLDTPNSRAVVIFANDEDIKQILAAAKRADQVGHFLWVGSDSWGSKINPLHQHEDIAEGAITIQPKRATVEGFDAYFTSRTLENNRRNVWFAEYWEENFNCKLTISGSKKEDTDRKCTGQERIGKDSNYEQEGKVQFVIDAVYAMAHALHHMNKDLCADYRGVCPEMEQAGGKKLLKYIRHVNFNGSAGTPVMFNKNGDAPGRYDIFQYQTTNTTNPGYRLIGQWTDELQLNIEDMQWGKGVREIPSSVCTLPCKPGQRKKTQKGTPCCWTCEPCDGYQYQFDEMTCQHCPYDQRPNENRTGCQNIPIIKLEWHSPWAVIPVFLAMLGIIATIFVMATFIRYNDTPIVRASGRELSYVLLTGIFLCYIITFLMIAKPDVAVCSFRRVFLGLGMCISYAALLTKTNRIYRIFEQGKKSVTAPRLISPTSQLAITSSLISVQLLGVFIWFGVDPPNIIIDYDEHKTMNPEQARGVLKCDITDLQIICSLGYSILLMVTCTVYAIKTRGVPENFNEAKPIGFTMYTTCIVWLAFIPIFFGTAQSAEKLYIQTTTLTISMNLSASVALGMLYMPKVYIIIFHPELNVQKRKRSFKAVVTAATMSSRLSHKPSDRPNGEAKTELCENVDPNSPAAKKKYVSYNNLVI

[8] = Agonist activity at rat mGlu7 Q258R/D262/R263 mutant
[9] = target: Metabotropic glutamate receptor 7 (Rattus norvegicus, UniProt P35400, N74A); assay: Agonist activity at rat mGlu7 N74A mutant
Sequence of Metabotropic glutamate receptor 7 (Rattus norvegicus, UniProt P35400, N74A) (P35400 35-915 N74A limits assumed): as the sequence (P35400 35-915 N74K limits assumed) above, with K40A counted along it

[10] = target: Metabotropic glutamate receptor 4 (Rattus norvegicus, UniProt P31423, R258A); assay: Agonist activity at rat mGlu4 R258A mutant
Sequence of Metabotropic glutamate receptor 4 (Rattus norvegicus, UniProt P31423, R258A) (P31423 33-912 R258A limits assumed): as the sequence (P31423 33-912 S160D limits assumed) above, with D128S, R226A counted along it

[11] = target: Metabotropic glutamate receptor 4 (Rattus norvegicus, UniProt P31423, R60A); assay: Agonist activity against rat mGlu4 R60A mutant
Sequence of Metabotropic glutamate receptor 4 (Rattus norvegicus, UniProt P31423, R60A) (P31423 33-912 R60A limits assumed): as the sequence (P31423 33-912 S160D limits assumed) above, with R28A, D128S counted along it

[12] = Agonist activity at rat mGlu7 loop beta10-alpha7 region
[13] = target: Metabotropic glutamate receptor 4 (Rattus norvegicus, UniProt P31423, S160A); assay: Agonist activity against rat mGlu4 S160A mutant
Sequence of Metabotropic glutamate receptor 4 (Rattus norvegicus, UniProt P31423, S160A) (P31423 33-912 S160A limits assumed): as the sequence (P31423 33-912 S160D limits assumed) above, with D128A counted along it

[14] = Agonist activity at rat mGlu4 R258Q/D262/R263 mutant
[15] = target: Metabotropic glutamate receptor 4 (Rattus norvegicus, UniProt P31423, K74A); assay: Agonist activity against rat mGlu4 K74A mutant
Sequence of Metabotropic glutamate receptor 4 (Rattus norvegicus, UniProt P31423, K74A) (P31423 33-912 K74A limits assumed): as the sequence (P31423 33-912 S160D limits assumed) above, with K42A, D128S counted along it

[16] = Agonist activity at rat mGlu7 D314A mutant
[17] = target: Metabotropic glutamate receptor 7 (Rattus norvegicus, UniProt P35400, K60A); assay: Agonist activity at rat mGlu7 K60A mutant
Sequence of Metabotropic glutamate receptor 7 (Rattus norvegicus, UniProt P35400, K60A) (P35400 35-915 K60A limits assumed): as the sequence (P35400 35-915 N74K limits assumed) above, with K26A, K40N counted along it

[18] = target: Metabotropic glutamate receptor 7 (Rattus norvegicus, UniProt P35400); assay: Agonist activity at wild type rat mGlu7; format: functional
Sequence of Metabotropic glutamate receptor 7 (Rattus norvegicus, UniProt P35400) (P35400 whole entry): as the sequence (P35400 whole entry) above
How it was run: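 HEK293 cells were transiently transfected by electroporation with rat mGlu7 plasmid plus chimeric Gqα9 to couple to phospholipase C. They were grown in DMEM with 10% FBS on polyornithine-coated wells at 150 000 cells/well.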

| Compound | Emax [1] [%] | inhibition [2] | Ratio (Rattus norvegicus) | also measured |
| --- | --- | --- | --- | --- |
| O=c1c2ccccc2oc2c1oc1ccc(Cl)cc12 | – | inactive | – | – |
| O=C(COc1ccc([N+](=O)[O-])c([N+](=O)[O-])c1)c1ccc(O)cc1 | 101 | – | 1 | – |
| O=c1c2ccccc2oc2c1oc1cc(O)ccc12 | – | inactive | – | – |
| O=c1c2ccc(O)cc2oc2c1oc1cc(I)ccc12 | – | inactive | – | – |
| N#Cc1c(F)cc(OCC(=O)c2ccc(O)cc2)cc1F | 94.2 | – | 1.03 | – |
| COc1ccc(C(=O)COc2ccc(I)cc2)cc1OC | 80.4 | – | 1.05 | – |
| N[C@@H](CCP(=O)(O)O)C(=O)O | – | – | – | EC50 [3]: 182 µM; EC50 [4]: 0.343 µM; EC50 [5]: 12.3 µM; EC50 [6]: 0.505 µM; EC50 [7]: 10.5 µM; EC50 [8]: > 100 µM; EC50 [9]: > 100 µM; EC50 [10]: 1.87 µM; EC50 [11]: 1.16 µM; EC50 [12]: 45 µM; EC50 [13]: 2.66 µM; EC50 [14]: 11.1 µM; EC50 [15]: 0.23 µM; EC50 [16]: > 1000 µM; EC50 [17]: 1980 µM; EC50 [18]: > 100 µM |
| COc1ccc2c(=O)c3oc4ccc(I)cc4c3oc2c1 | – | inactive | – | – |
| O=c1c2ccc(O)cc2oc2c1oc1ccc(I)cc12 | – | inactive | – | – |
| COc1ccc2c(=O)c3oc4cc(I)ccc4c3oc2c1 | – | inactive | – | – |
| COc1ccc(C(=O)COc2ccc(I)cc2)cc1 | 93.6 | – | 0.97 | – |
| COc1ccc(C(=O)COc2ccc(C#N)cc2)cc1 | 89.4 | – | 0.95 | – |
| O=c1c2ccccc2oc2c1sc1ccccc12 | – | inactive | – | – |

More lines, main results first:

| Emax [1] [%] | inhibition [2] | Compound | Ratio (Rattus norvegicus) | also measured |
| --- | --- | --- | --- | --- |
| 95.4 | – | Cc1ccc(OCC(=O)c2ccc(O)cc2)cc1 | 0.96 | – |
| 89.2 | – | NS(=O)(=O)c1ccc(OCC(=O)c2ccc(O)cc2)cc1 | 1.06 | – |
| 98.3 | – | O=C(COc1ccc(I)cc1)c1ccc(O)cc1 | 0.83 | – |
| 102 | – | O=C(COc1cccc(I)c1)c1ccc(O)cc1 | 1.02 | – |
| 101 | – | O=C(COc1c(Cl)cc(Br)cc1Cl)c1ccc(O)cc1 | 1.01 | – |
| 94.6 | – | O=C(COc1c(F)cc(Br)cc1F)c1ccc(O)cc1 | 0.85 | – |
| 100 | – | O=C(COc1ccc(F)cc1F)c1ccc(O)cc1 | 1.04 | – |
| 96.1 | – | O=C(COc1ccc(Br)cc1Br)c1ccc(O)cc1 | 0.97 | – |
| 98.5 | – | O=C(COc1ccc(Cl)cc1)c1ccc(O)cc1 | 0.83 | – |
| 92.3 | – | O=C(COc1ccc(Cl)cc1Cl)c1ccc(O)cc1 | 0.94 | – |
